# Results gathered from unrelated publications.
# Protocols differ between the studies behind these lines.
# Method: competition with immobilised ligand
# RPS6KA6 C-terminal kinase domain: Ribosomal protein S6 kinase alpha-6, C-terminal kinase domain (RPS6KA6, Homo sapiens, UniProt Q9UK32)
# RPS6KA6 N-terminal kinase domain: Ribosomal protein S6 kinase alpha-6, N-terminal kinase domain (RPS6KA6, Homo sapiens, UniProt Q9UK32)
Structure (SMILES),target,assay,conditions,remaining binding
O=C(NS(=O)(=O)c1ccc(NCC2CCOCC2)c([N+](=O)[O-])c1)c1ccc(N2CCN(Cc3ccc(C(F)(F)F)cc3-c3ccc(Cl)cc3)CC2)cc1Oc1cnc2[nH]ccc2c1,RPS6KA6 C-terminal kinase domain,cell-free assay,1 µM,100%
N[C@H]1CCN(c2nccc(-c3cnn4ncccc34)n2)C1,RPS6KA6 C-terminal kinase domain,binding,1 µM,86%
O=C(O)c1cc(-c2ccc(C3CCNCC3)cc2)c2ccc(-c3ccc(C(F)(F)F)cc3)cc2c1,RPS6KA6 N-terminal kinase domain,cell-free assay,1 µM,100%
CN(C)c1nccc(-c2cnc3ncccn23)n1,RPS6KA6 C-terminal kinase domain,binding,1 µM,90%
O=C(c1ccc(Nc2ncc(Cl)c(-c3ccc(Cl)s3)n2)cc1)N1CCC(N2CCCC2)CC1,RPS6KA6 C-terminal kinase domain,binding,1 µM,83%
c1cncc(-c2cccc(Nc3nccc(NC4CCCCC4)n3)c2)c1,RPS6KA6 N-terminal kinase domain,binding,10 µM,50%
O=C(NCCCN1CCOCC1)c1ccc(Nc2nccc(-c3cc4ccccc4s3)n2)cc1,RPS6KA6 C-terminal kinase domain,binding,1 µM,35%
O=C(O)[C@H]1[C@H](Cn2nnc3ccccc3c2=O)CC[C@@H]1C(=O)c1ccc(OCCC2CCOCC2)cc1,RPS6KA6 C-terminal kinase domain,cell-free assay,1 µM,97%
CNC(=O)[C@@H]1CC[C@@H](n2c(-c3ccc4cnccc4c3)nc3ccc(C(=O)NCc4cccc(C(N)=O)c4)cc32)C1,RPS6KA6 C-terminal kinase domain,binding,1 µM,97%
CCN1CCN(Cc2ccc(C(=O)Nc3ccc(C)c(Oc4ccc5c(c4)CC(=O)N5)c3)cc2C(F)(F)F)CC1,RPS6KA6 C-terminal kinase domain,binding,1 µM,89%
Cc1cnn2ncc(-c3ccnc(N(C)C)n3)c2c1,RPS6KA6 C-terminal kinase domain,binding,1 µM,100%
O=C(c1ccc(Nc2nccc(-c3cc4ccccc4s3)n2)cc1)N1CCC(N2CCCC2)CC1,RPS6KA6 N-terminal kinase domain,binding,1 µM,98%
CCS(=O)(=O)c1cc2cc(C[C@@](O)(CC(C)(C)c3ccc(F)cc3C(N)=O)C(F)(F)F)[nH]c2cn1,RPS6KA6 N-terminal kinase domain,cell-free assay,1 µM,100%
O=C(c1ccc(Nc2ncc(Cl)c(-c3cc4ccccc4s3)n2)cc1)N1CCC(N2CCCC2)CC1,RPS6KA6 C-terminal kinase domain,binding,1 µM,89%
COc1cnc(Nc2cccc(S(N)(=O)=O)c2)nc1N1CCN(c2ccccc2)C(=O)C1,RPS6KA6 C-terminal kinase domain,binding,1 µM,92%
CN(C)c1nccc(-c2cnn3ncccc23)n1,RPS6KA6 N-terminal kinase domain,binding,1 µM,92%
COc1cnc(Nc2cccc(S(N)(=O)=O)c2)nc1N1CCN(c2ccccc2)CC1,RPS6KA6 N-terminal kinase domain,binding,1 µM,73%
O=C(Nc1c[nH]nc1C(=O)NC1CCNCC1)c1cc(F)cc(F)c1,RPS6KA6 N-terminal kinase domain,binding,1 µM,94%
CN(c1nccc(-c2cnn3ncccc23)n1)C1CC1,RPS6KA6 N-terminal kinase domain,binding,1 µM,83%
COc1ccc2c(c1)O[C@@H](c1ccc(OC)c(OC)c1)C[C@H]2NC(=O)C1(c2ccc3c(c2)OC(F)(F)O3)CC1,RPS6KA6 N-terminal kinase domain,cell-free assay,1 µM,84%
CC1CCCN1c1nccc(-c2cnn3ncccc23)n1 (stereo not drawn),RPS6KA6 C-terminal kinase domain,binding,1 µM,100%
O=C1NC(c2ccccn2)Sc2ccccc21 (stereo not drawn),RPS6KA6 N-terminal kinase domain,cell-free assay,1 µM,96%
F[C@@H]1CCN(c2nccc(-c3cnn4ncccc34)n2)C1,RPS6KA6 C-terminal kinase domain,binding,1 µM,92%
COc1cc(C(=O)N2CCC(N3CCN(C)CC3)CC2)ccc1Nc1ncc2c(n1)N(C)c1ccccc1C(=O)N2C,RPS6KA6 C-terminal kinase domain,binding,10 µM,2.2%
O=C(NCC1CCOCC1)c1n[nH]cc1NC(=O)c1c(F)cccc1F,RPS6KA6 C-terminal kinase domain,binding,1 µM,99%
Nc1ncc2c(n1)-c1c([nH]c3ccc(C#CC4CC4)cc13)CCCC2,RPS6KA6 N-terminal kinase domain,binding,1 µM,78%
COc1ncc2cc3ccccc3nc2c1C#N,RPS6KA6 C-terminal kinase domain,cell-free assay,5 µM,73%
Cc1cnc(Nc2ccc(C(=O)N3CCC(N4CCCC4)CC3)cc2)nc1-c1cc2ccccc2s1,RPS6KA6 N-terminal kinase domain,binding,1 µM,30%
Cc1c(C(=O)O)cc(-c2ccc(C3CCNCC3)cc2)c2ccc(-c3ccc(C(F)(F)F)cc3)cc12,RPS6KA6 C-terminal kinase domain,binding,1 µM,100%
FC(F)(F)Oc1cccc(-c2cnc3ccc(-c4ccncc4)nn23)c1,RPS6KA6 C-terminal kinase domain,binding,5 µM,34%
COc1ccnn2ncc(-c3ccnc(N(C)C)n3)c12,RPS6KA6 C-terminal kinase domain,binding,1 µM,100%
NS(=O)(=O)c1cc(NC(=O)C2(c3ccccc3Cl)CC2)ccc1Oc1cccc(Cl)c1,RPS6KA6 C-terminal kinase domain,cell-free assay,1 µM,96%
O=C(NCCCN1CCOCC1)c1ccc(Nc2ncc(Cl)c(-c3ccc(Cl)s3)n2)cc1,RPS6KA6 N-terminal kinase domain,binding,1 µM,72%
